# High-throughput results: PubChem, The Scripps Research Institute Molecular Screening Center
# The list is not random: actives were taken first. Their share in the collection is about 1.8%.
# M4 antag: human M4 muscarinic receptor antagonists, primary screen, CHO cells, Fluo-8 calcium fluorescence; Muscarinic acetylcholine receptor M4 (Homo sapiens), P08173; CHO-hM4 cells, ACh EC80; AID 624125, 2012; 360,000 tested, 0.73% active; inhibition, % at 3 µM;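 active = inhibition above its plate's cutoff, the mean inhibition of sample wells plus 3 SD, cut at about 27% in these data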;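 note: 0% = acetylcholine EC80 with DMSO and 100% = DMSO without agonist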
# Target sequence (P08173 whole entry, looked up): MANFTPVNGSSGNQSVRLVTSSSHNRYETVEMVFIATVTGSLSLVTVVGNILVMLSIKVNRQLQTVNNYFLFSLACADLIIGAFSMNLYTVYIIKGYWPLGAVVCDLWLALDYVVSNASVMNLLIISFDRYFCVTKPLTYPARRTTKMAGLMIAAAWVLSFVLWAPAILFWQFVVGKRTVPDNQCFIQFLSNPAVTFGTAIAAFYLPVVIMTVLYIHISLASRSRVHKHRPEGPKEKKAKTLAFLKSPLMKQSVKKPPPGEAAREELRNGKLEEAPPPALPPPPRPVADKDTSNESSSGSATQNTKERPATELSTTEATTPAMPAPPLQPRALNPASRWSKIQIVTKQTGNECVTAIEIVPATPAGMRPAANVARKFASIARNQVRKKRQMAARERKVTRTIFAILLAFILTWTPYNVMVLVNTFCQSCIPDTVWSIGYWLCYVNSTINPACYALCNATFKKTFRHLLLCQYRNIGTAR
# CHRM4 agonist: human M4 muscarinic receptor agonists, primary screen, CHO-K1 cells, Fluo-8 calcium fluorescence; Muscarinic acetylcholine receptor M4 (Homo sapiens), P08173; CHO-K1 hM4/Gqi5; vehicle 0%, full acetylcholine response 100%; activation, % at 3 µM; 360,000 tested, 0.14% active; AID 624127, 2012;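 active = activation above the run mean over all test wells plus 3 SD, cut at about 32% in these data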;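 note: peak over basal fluorescence ratio per well then scaled between controls; 0% = DMSO wells and 100% = acetylcholine at EC100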
# CHRM4 PAM: human M4 muscarinic receptor positive allosteric modulators, primary screen, CHO-K1 cells, Fluo-8 calcium fluorescence. 360,000 tested, 0.4% active. Muscarinic acetylcholine receptor M4 (Homo sapiens), P08173. CHO-K1 hM4/Gqi5, ACh EC20; 0% = ACh EC20, 100% = maximal ACh. activation, % at 3 µM;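 active = activation above its plate's cutoff, the mean activation of sample wells plus 3 SD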
# CHRM5 agonist: human M5 muscarinic receptor agonists, primary screen, CHO-K1 cells, Fluo-8 calcium fluorescence | CHO-K1 hM5 cells; 0% DMSO wells, 100% maximal acetylcholine response | activation, % at 3 µM | 360,000 tested, 0.19% active | AID 624037, 2012;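 active = activation above the run's mean over test compounds plus 3 SD, cut at about 23% in these data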;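 note: signal is peak over basal fluorescence ratio across the kinetic read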
# CHRM5 PAM: human M5 muscarinic receptor positive allosteric modulators, primary screen, CHO-K1 cells, Fluo-8 calcium fluorescence; Muscarinic acetylcholine receptor M5 (Homo sapiens), P08912; CHO-K1 hM5, ACh EC20 PAM; 0% = ACh EC20, 100% = ACh EC100; activation, % at 3 µM; 360,000 tested, 0.3% active; AID 624038, 2012;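 active = activation above the run cutoff, the mean activation of all test compounds plus 3 SD, cut at about 18% in these data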
#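 Probe or stimulus: acetylcholine, EC20 level; Assay system: human M5 receptor in CHO-K1 cells; Schedule: compound preincubation 140 s before EC20 acetylcholine addition; Technique: intracellular calcium via Fluo-8 fluorescence; Dosing: single-point, 3 µM nominal; Read-out basis: percent activation from peak-over-basal fluorescence ratio, scaled EC20-to-EC100 acetylcholine; Repeats: one well per compound, no replicates.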
# M5 antag: human M5 muscarinic receptor antagonists, primary screen, CHO cells, Fluo-8 calcium fluorescence | CHO-hM5 cells, ACh EC80 | Muscarinic acetylcholine receptor M5 (Homo sapiens), P08912 | AID 624040, 2012 | 360,000 tested, 0.59% active | inhibition, % at 3 µM;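 active = inhibition above a per-plate cutoff, the mean of that plate's test compounds plus 3 SD, cut at about 27% in these data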;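 note: 0% = acetylcholine EC80 with DMSO and 100% = DMSO without agonist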
# An asterisk follows results filed as active.
SMILES,M4 antag,CHRM4 agonist,CHRM4 PAM,CHRM5 agonist,CHRM5 PAM,M5 antag
COC(=O)c1ccccc1-n1c(C)nc(=O)c(-c2ccccc2)c1C,5,0,1,-2,-3,12
O=C(O)COCC(=O)N1CCN(C(c2ccccc2)c2ccccc2)CC1,41*,16,-50,-16,-31,40*
O=C(CNC(=O)c1ccc(F)cc1)N/N=C/c1cn[nH]c1-c1ccccc1,2,1,11,-1,1,-9
O=C(C1=NOC2(C1)C(=O)Nc1ccccc12)N1CCCCC1 (stereo not given),-3,3,4,1,-7,9
CC1(C)CC(NCCN2CCN(C3=CC(=C(C#N)C#N)CC(C)(C)C3)CC2)=CC(=C(C#N)C#N)C1,-8,1,2,3,3,1
O=C1N/C(=N/c2ccccn2)SC1Cc1ccccc1 (stereo not given),-2,0,7,3,-1,1
Cc1cc(C)c2c(n1)sc1c(N3CCCCC3)ncnc12,-9,2,23*,-2,4,0
CCOc1cc(/C=C2\CCCc3c2nc2ccccc2c3C(=O)O)ccc1OC,4,44*,-10,16,-8,6
CCN(CC)CCCCCC(=O)Nc1ccccc1C(=O)Nc1ccccc1,-6,1,-4,-10,8,4
Cc1ccc(NS(=O)(=O)c2cc([N+](=O)[O-])ccc2NNC(=S)Nc2cccc(Cl)c2)c(C)c1,4,6,-6,-1,-13,24
Nc1ccc2c3c(cccc13)C(=O)N(c1ccccc1)C2=O,31*,70*,-28,45*,-20,23
C/C(=N\Nc1cc(C)nc(NCc2ccccc2)n1)c1ccc([N+](=O)[O-])cc1,7,0,-2,-11,-10,23
CCc1cccc2c1Sc1ccccc1CC2N1CCNCC1 (stereo not given),24,8,-40,-18,-15,4
O=C(Nc1nnc(C23CC4CC(CC(C4)C2)C3)s1)c1ccc(N2C(=O)CCC2=O)cc1,60*,1,-16,0,-20,13
CCCC1NC(=O)c2cccnc2-n2c1nc1ccc(OC)cc1c2=O (stereo not given),-5,0,4,0,0,5
COc1ccc(-c2nnc(-c3ccc(OCC(C)C)cc3)o2)cc1,-6,2,22*,-4,9,-6
CSc1ccc(C(=O)C2CCCN(Cc3ccc(N4CCNC4=O)cc3)C2)cc1 (stereo not given),70*,2,-22,-11,-14,-4
Cc1nn(C(C)C(=O)NCCc2ccco2)c(=O)c2nn(-c3ccccc3)c(C)c12 (stereo not given),17,15,51*,0,23*,21
CSCC[C@H](NC(=O)c1ccc2ccccc2c1)C(=O)N1CCC2(CC1)NCCc1[nH]cnc12,18,0,-13,-6,-6,27*
COCCN(Cc1ccc(OC)cc1)c1c(C)nc2ccc(C(=O)Nc3ccc(NC(C)=O)cc3)cn12,-21,4,5,0,0,-3
Cc1ccc(OCC(O)Cn2c(=N)n(Cc3ccccc3)c3ccccc32)cc1 (stereo not given),12,33*,-24,3,-7,10
c1ccc(-c2nc(SCc3nc4ccccc4[nH]3)c3oc4ccccc4c3n2)cc1,9,0,-1,-5,6,11
CCN(CC(=O)Nc1ccc2c(c1)OCCO2)C(=O)/C=C/c1cccc(Br)c1,-20,2,7,-2,8,-12
CN1CCN2c3ccccc3Cc3ccccc3C2C1 (stereo not given),17,0,-16,-2,-19,45*
NC(=O)CSc1nnc(-c2ccccc2F)n1C1CC1,12,2,-2,-1,1,3
SMILES,M4 antag,CHRM4 agonist,CHRM4 PAM,CHRM5 agonist,CHRM5 PAM,M5 antag
COc1c2ccc(OCC/C(C)=C/C(=O)C=C(C)C)cc2nc2occc12,-15,2,10,2,20*,-4
C[C@H](CO)N1C[C@H](C)[C@@H](CN(C)C(=O)Nc2ccccc2)Oc2c(NC(=O)Nc3ccc4c(c3)OCO4)cccc2C1=O,-8,6,4,1,-13,9
Cc1ccc(Cn2c(C)c(C(=O)NCc3ccc4c(c3)OCO4)sc2=O)cc1,-21,10,-6,1,-5,-2
Cc1csc2c(N3CCN(C(=S)Nc4ccc(C(F)(F)F)cc4)CC3)ncnc12,4,11,-22,4,-22,30*
COC(=O)C1=CN(Cc2cccs2)C=C(C(=O)OC)C1c1ccc(OC)cc1OC,-3,-1,1,-4,-15,27*
COc1ccc(C)c2sc(NC(=O)C3=COCCO3)nc12,-9,15,36*,1,6,-6
CCn1nnnc1NCc1ccc(N2CCCC2)cc1,35*,1,-24,-10,-7,14
Cc1cc2cc3c(cc2nc1SCC(=O)OC(C)C)OCO3,-8,1,24*,-1,3,-6
CN(C)CCOC1c2ccccc2CCc2ccc3ccccc3c21 (stereo not given),12,6,-12,-17,-30,33*
O=C1c2cccc3cccc(c23)C(=O)N1Cc1ccccn1,6,0,4,0,3,-4
CC(C)N(C(=O)[C@H]1C[C@H](CC(=O)NCCN2CCOCC2)C(=O)N2CCc3c([nH]c4cc(CCC(=O)N(C)C)ccc34)[C@]12C)C(C)C,1,0,1,-1,5,-6
O=C(Nc1ccc(F)cc1)C1CCCN(S(=O)(=O)c2cccc3nonc23)C1 (stereo not given),-18,3,3,-1,1,5
CCOc1ccc(N2CC(C(=O)Nc3ccccc3N3CCCC3)CC2=O)cc1 (stereo not given),5,4,1,-5,6,-3
